Results reported in ChEMBL document CHEMBL1144843, “Design and campaign synthesis of pyridine-based histone deacetylase inhibitors” (Bioorg Med Chem Lett, 2008).
pIC50: −log10 of the molar value. Converted amounts (≈) assume the structure as drawn.

How the values were obtained:
Histone deacetylase 1 = Histone deacetylase 1 (Homo sapiens, UniProt Q13547); experiment: Inhibition of human HDAC1 expressed in Hi5 cells; design: species or system BTI-TN-5B1-4
Procedure, shortened: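 C-terminally FLAG-tagged HDAC1 purified on anti-FLAG M2 agarose. Development 30 min at ambient temperature, fluorescence read at ex 360/em 465 nm. IC50 taken from dose–response curves.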

HCT-116 = experiment: Antiproliferative activity against human HCT116 cells after 72 hrs; format: functional, cell-based; conditions: HCT-116, 72 h
Procedure, shortened: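 HCT116 cells seeded at 1 × 10³ cells/well and left to adhere overnight, then exposed to inhibitors for 72 h. MTS tetrazolium dye added and incubated a further 3 h, with absorbance read at 490 nm.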

[1] = biological target: Voltage-gated inwardly rectifying potassium channel KCNH2 (Homo sapiens, UniProt Q12809); experiment: Inhibition of human ERG channel
Voltage-gated inwardly rectifying potassium channel KCNH2, sequence (Q12809 whole entry): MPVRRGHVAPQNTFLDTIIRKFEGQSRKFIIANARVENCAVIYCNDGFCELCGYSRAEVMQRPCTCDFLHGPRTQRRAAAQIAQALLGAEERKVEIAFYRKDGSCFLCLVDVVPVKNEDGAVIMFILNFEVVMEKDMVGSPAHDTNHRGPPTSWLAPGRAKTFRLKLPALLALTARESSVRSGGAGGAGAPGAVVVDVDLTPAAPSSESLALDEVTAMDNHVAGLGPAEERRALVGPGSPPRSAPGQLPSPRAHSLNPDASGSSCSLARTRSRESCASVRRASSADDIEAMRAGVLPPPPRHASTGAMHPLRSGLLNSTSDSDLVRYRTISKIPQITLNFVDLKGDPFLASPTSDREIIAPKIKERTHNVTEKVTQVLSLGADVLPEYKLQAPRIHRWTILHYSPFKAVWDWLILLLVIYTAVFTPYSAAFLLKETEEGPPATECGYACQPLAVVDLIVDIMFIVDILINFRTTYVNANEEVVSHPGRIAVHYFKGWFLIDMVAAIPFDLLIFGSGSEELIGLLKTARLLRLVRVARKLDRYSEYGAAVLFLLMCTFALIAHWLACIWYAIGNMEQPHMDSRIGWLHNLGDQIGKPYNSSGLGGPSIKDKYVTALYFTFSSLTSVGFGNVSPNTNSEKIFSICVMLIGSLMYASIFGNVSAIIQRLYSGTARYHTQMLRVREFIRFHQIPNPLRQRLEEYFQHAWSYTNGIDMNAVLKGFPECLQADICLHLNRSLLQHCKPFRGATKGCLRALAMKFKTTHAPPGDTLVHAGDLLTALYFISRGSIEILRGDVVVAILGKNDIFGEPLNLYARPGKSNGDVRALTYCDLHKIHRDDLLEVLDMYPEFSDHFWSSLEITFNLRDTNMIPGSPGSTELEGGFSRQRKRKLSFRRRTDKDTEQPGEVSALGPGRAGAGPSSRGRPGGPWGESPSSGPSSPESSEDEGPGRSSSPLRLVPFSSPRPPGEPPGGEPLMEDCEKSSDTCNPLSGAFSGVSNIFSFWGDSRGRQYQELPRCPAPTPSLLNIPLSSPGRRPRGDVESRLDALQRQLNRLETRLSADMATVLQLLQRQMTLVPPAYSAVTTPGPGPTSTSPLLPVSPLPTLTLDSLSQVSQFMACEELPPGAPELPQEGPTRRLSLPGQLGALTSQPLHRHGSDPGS

[2] = Solubility at pH 7.4; format: physicochemical; conditions: buffer
[3] = Lipophilicity, log D at pH 7.4; format: physicochemical; conditions: buffer
[4] = Clearance in rat at 5 umol/kg, iv; format: ADME, organism-based; conditions: in vivo
[5] = Volume of distribution at steady state in rat at 5 umol/kg, iv; format: ADME, organism-based; conditions: in vivo, read-out: Vdss
[6] = Half life in rat at 10 umol/kg, po; format: ADME, organism-based; conditions: in vivo
[7] = Half life in rat at 5 umol/kg, iv; format: ADME, organism-based; conditions: in vivo
[8] = Half life in rat at 56.7 umol/kg, po; format: ADME, organism-based; conditions: in vivo
[9] = Clearance in rat at 2.5 umol/kg, iv; format: ADME, organism-based; conditions: in vivo
[10] = Half life in rat at 2.5 umol/kg, iv; format: ADME, organism-based; conditions: in vivo
[11] = Volume of distribution at steady state in rat at 2.5 umol/kg, iv; format: ADME, organism-based; conditions: in vivo, read-out: Vdss
[12] = Half life in rat at 56.4 umol/kg, po; format: ADME, organism-based; conditions: in vivo
[13] = Half life in rat at 63.6 umol/kg, po; format: ADME, organism-based; conditions: in vivo
[14] = Half life in rat at 55 umol/kg, po; format: ADME, organism-based; conditions: in vivo
[15] = Half life in rat at 55.6 umol/kg, po; format: ADME, organism-based; conditions: in vivo
[16] = Half life in rat at 65.2 umol/kg, po; format: ADME, organism-based; conditions: in vivo
[17] = Half life in mouse at 65.2 umol/kg, po; format: ADME, organism-based; conditions: in vivo
[18] = Clearance in Beagle dog at 0.8 umol/kg, iv; format: ADME, organism-based, Canis lupus familiaris; conditions: in vivo
[19] = Volume of distribution at steady state in Beagle dog at 0.8 umol/kg, iv; format: ADME, organism-based, Canis lupus familiaris; conditions: in vivo, read-out: Vdss
[20] = Half life in Beagle dog at 0.8 umol/kg, iv; format: ADME, organism-based, Canis lupus familiaris; conditions: in vivo
[21] = Half life in Beagle dog at 3 umol/kg, po; format: ADME, organism-based, Canis lupus familiaris; conditions: in vivo
[22] = Bioavailability in Beagle dog at 3 umol/kg, po; format: ADME, organism-based, Canis lupus familiaris; conditions: in vivo
Plasma [23] = experiment: Fraction unbound to rat plasma protein in mouse; format: ADME, cell-free
Plasma [24] = experiment: Fraction unbound to rat plasma protein in rat; format: ADME, cell-free
Plasma [25] = experiment: Fraction unbound to […]; format: ADME, cell-free, Canis lupus familiaris
[26] = Half life in rat at 67.1 umol/kg, po; format: ADME, organism-based; conditions: in vivo

Histone deacetylase 1, sequence (Q13547 whole entry): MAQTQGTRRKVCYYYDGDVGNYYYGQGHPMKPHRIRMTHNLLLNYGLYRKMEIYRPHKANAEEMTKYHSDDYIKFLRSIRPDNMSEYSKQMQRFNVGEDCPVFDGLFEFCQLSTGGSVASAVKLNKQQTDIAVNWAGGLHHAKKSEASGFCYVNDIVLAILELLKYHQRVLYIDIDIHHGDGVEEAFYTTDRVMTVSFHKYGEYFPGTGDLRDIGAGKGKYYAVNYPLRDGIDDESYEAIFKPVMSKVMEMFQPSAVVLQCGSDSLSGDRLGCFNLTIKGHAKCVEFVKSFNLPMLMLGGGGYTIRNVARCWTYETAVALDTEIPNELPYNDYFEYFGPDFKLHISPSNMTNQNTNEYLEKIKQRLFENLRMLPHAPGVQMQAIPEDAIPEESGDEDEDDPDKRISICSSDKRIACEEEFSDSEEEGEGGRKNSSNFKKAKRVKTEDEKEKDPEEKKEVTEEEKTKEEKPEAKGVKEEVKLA

| SMILES | pIC50 (Histone deacetylase 1) | pIC50 (HCT-116) | solubility [2] | logD [3] | clearance [4] | Vd [5] | pIC50 [1] | also measured |
| --- | --- | --- | --- | --- | --- | --- | --- | --- |
| N#Cc1cccnc1-c1ccc(C(=O)Nc2ccccc2N)cc1 | 7.91 | 6.54 | 35 µM (≈ 11 µg/mL) | 1.58 | 56.1 mL/min/kg | 1 L/kg | < 4.50 |  |
| Nc1ccccc1NC(=O)c1ccc(-c2ncc(CN3CCC3)cc2F)cc1 | 7.30 | 6.43 | 841 µM (≈ 317 µg/mL) | 1.69 | 34 mL/min/kg | 6.3 L/kg | < 4.60 | half-life [6]: 5.4 h; half-life [7]: 3.6 h |
| Nc1ccccc1NC(=O)c1ccc(-c2ncc(CN3CCC3)cc2Cl)cc1 | 7.73 | 6.52 | 1340 µM (≈ 526 µg/mL) |  |  |  | 4.65 | half-life [13]: 5.2 h |
| CC(C)N1CCN(Cc2cnc(-c3ccc(C(=O)Nc4ccccc4N)cc3)c(C#N)c2)CC1 | 7.98 | 6.85 | 1380 µM (≈ 630 µg/mL) | 1.28 |  |  | 4.72 | half-life [14]: 4.3 h; clearance [9]: 44 mL/min/kg; half-life [10]: 2 h; Vd [11]: 5.1 L/kg |
| N#Cc1cc(CN2CCC2)cnc1-c1ccc(C(=O)Nc2ccccc2N)cc1 | 8.01 | 6.86 | 746 µM (≈ 286 µg/mL) | 1.22 | 19.6 mL/min/kg | 5.4 L/kg | < 4.60 | half-life [16]: 5.5 h; half-life [17]: 3 h; clearance [18]: 30 mL/min/kg; Vd [19]: 2.32 L/kg; half-life [20]: 1.9 h; half-life [21]: 2.1 h; bioavailability [22]: 13%; fu (Plasma [23]): 54%; fu (Plasma [24]): 53%; fu (Plasma [25]): 48%; half-life [7]: 3.8 h |
| Cc1cc(CN2CCC2)cnc1-c1ccc(C(=O)Nc2ccccc2N)cc1 | 7.67 | 6.51 | 2240 µM (≈ 834 µg/mL) | 1.18 | 30.2 mL/min/kg | 6.9 L/kg |  | half-life [26]: 5.5 h; half-life [7]: 3 h |
| CC(C)N1CCN(Cc2cnc(-c3ccc(C(=O)Nc4ccccc4N)cc3)c(Cl)c2)CC1 | 7.88 | 6.51 | > 1490 µM | 1.68 |  |  | 5.15 |  |

More lines, main results first:

| pIC50 (Histone deacetylase 1) | pIC50 (HCT-116) | solubility [2] | logD [3] | clearance [4] | Vd [5] | SMILES | pIC50 [1] | also measured |
| --- | --- | --- | --- | --- | --- | --- | --- | --- |
| 8.01 | 6.86 | > 1940 µM | 1.14 |  |  | CCN1CCN(Cc2cnc(-c3ccc(C(=O)Nc4ccccc4N)cc3)c(C#N)c2)CC1 | < 4.60 | half-life [8]: 3.2 h; clearance [9]: 47.5 mL/min/kg; half-life [10]: 1.1 h; Vd [11]: 3.6 L/kg |
|  | 6.62 | > 2620 µM | 1.44 |  |  | Cc1cc(CN2CCN(C(C)C)CC2)cnc1-c1ccc(C(=O)Nc2ccccc2N)cc1 |  | half-life [12]: 3.4 h |
| 7.42 | 6.36 | > 2420 µM |  |  |  | CCN1CCN(Cc2cnc(-c3ccc(C(=O)Nc4ccccc4N)cc3)c(F)c2)CC1 | < 4.50 |  |
| 7.79 | 6.47 |  | 1.81 |  |  | CCN1CCN(Cc2cnc(-c3ccc(C(=O)Nc4ccccc4N)cc3)c(Cl)c2)CC1 | 5.08 | half-life [15]: 4.4 h |
| 7.48 | 6.19 | > 2160 µM | 1.6 |  |  | CC(C)N1CCN(Cc2cnc(-c3ccc(C(=O)Nc4ccccc4N)cc3)c(F)c2)CC1 | < 4.50 |  |
| 7.73 | 6.64 | > 2350 µM | 1.2 |  |  | CCN1CCN(Cc2cnc(-c3ccc(C(=O)Nc4ccccc4N)cc3)c(C)c2)CC1 | < 4.60 |  |
